Where “and” joins values, the source holds several entries; their conditions need not be identical. Equal entries are not always repeated.
The compounds below were run on U2OS (assay: Multiplex assay against U2OS). Details: human, 12 h, 1 µM, compound concentration 1 uM.
Type: toxicity, cell-based
Outline: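 Phenotypes for tubulin, mitochondrial mass and membrane permeability are expressed as per cents of healthy-nucleus cells. Cells were stained live at seeding with Hoechst33342, BioTracker Green Microtubule Cytoskeleton Dye, MitoTracker Red and Annexin V Alexa Fluor 680, then imaged after compound addition on a CQ1 microscope at 37°C and 5% CO2. Machine-learning gating in CellPathfinder separated Hoechst high-intensity objects from normal cells, divided normal cells by nuclear state (healthy, pyknosed, fragmented) and divided pyknosed cells into mitotic or apoptotic.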
In the case of `COC(c1ccccc1)(c1ccccc1)[C@H](Oc1nc(C)cc(C)n1)C(=O)O` [AMBRISENTAN], the “Population Apoptotic (%)” value is reported as 95% and 100%, the “Population Fragmented Nuclei (%)” value is reported as 26% and 21% and the “Population Healthy Nuclei (%)” value is reported as 62% and 72%. For the same compound, the “Population Hoechst High Intensity Objects (%)” value was 2%, the “Population Membrane Permeable-Phenotype (%)” value was 3% and 8% and the “Population Mitochondria Different-Phenotype (%)” value was 0% and 3%. For the same compound, the “Population Mitotic Cells (%)” value was 4% and 0%, the “Population Normal (%)” value was 97% and the “Population Pyknosed Nuclei (%)” value was 10% and 5%. The “Population Tubulin-Different-Phenotype (%)” value was 1% and the “Total Cell Count” value was 209 and 87.
For `Cc1ccccc1C(=O)Nc1ccc(C(=O)N2CCCC(N(C)C)c3ccccc32)cc1.Cl` (stereo not given), the “Population Apoptotic (%)” value was 91% and 77%, the “Population Fragmented Nuclei (%)” value was 20% and 14% and the “Population Healthy Nuclei (%)” value was 70% and 79%. For the same compound, the “Population Hoechst High Intensity Objects (%)” value was 1%, the “Population Membrane Permeable-Phenotype (%)” value was 5% and 4% and the “Population Mitochondria Different-Phenotype (%)” value was 3% and 5%. For the same compound, the “Population Mitotic Cells (%)” value was 8% and 22%, the “Population Normal (%)” value was 98% and the “Population Pyknosed Nuclei (%)” value was 8% and 5%. The “Population Tubulin-Different-Phenotype (%)” value was 4% and 1% and the “Total Cell Count” value was 282 and 157.

Same assay, conditions: human, 12 h, 10 µM, compound concentration 10 uM
For `COC(c1ccccc1)(c1ccccc1)[C@H](Oc1nc(C)cc(C)n1)C(=O)O` [AMBRISENTAN], the “Population Apoptotic (%)” value was 61% and 100%, the “Population Fragmented Nuclei (%)” value was 28% and 19% and the “Population Healthy Nuclei (%)” value was 63% and 72%. The “Population Hoechst High Intensity Objects (%)” value was 2% and 0%, the “Population Membrane Permeable-Phenotype (%)” value was 4% and the “Population Mitochondria Different-Phenotype (%)” value was 2% and 0%. The “Population Normal (%)” value was 97% and 99%, the “Population Pyknosed Nuclei (%)” value was 7% and the “Population Tubulin-Different-Phenotype (%)” value was 1% and 0%. For the same compound, the “Total Cell Count” value was 232 and 104.
`Cc1ccccc1C(=O)Nc1ccc(C(=O)N2CCCC(N(C)C)c3ccccc32)cc1.Cl` (stereo not given) was tested, and the “Population Apoptotic (%)” value was 59% and 56%, the “Population Fragmented Nuclei (%)” value was 18% and the “Population Healthy Nuclei (%)” value was 55% and 62%. The “Population Hoechst High Intensity Objects (%)” value was 4% and 1%, the “Population Membrane Permeable-Phenotype (%)” value was 14% and 15% and the “Population Mitochondria Different-Phenotype (%)” value was 11% and 25%. For the same compound, the “Population Mitotic Cells (%)” value was 40% and 43%, the “Population Normal (%)” value was 95% and 98% and the “Population Pyknosed Nuclei (%)” value was 25% and 19%. The “Population Tubulin-Different-Phenotype (%)” value was 8% and 15% and the “Total Cell Count” value was 213 and 83.

Same assay, conditions: human, 24 h, 1 µM, compound concentration 1 uM
For `COC(c1ccccc1)(c1ccccc1)[C@H](Oc1nc(C)cc(C)n1)C(=O)O` [AMBRISENTAN], the “Population Apoptotic (%)” value was 95% and 100%, the “Population Fragmented Nuclei (%)” value was 27% and 23% and the “Population Healthy Nuclei (%)” value was 63% and 66%. For the same compound, the “Population Hoechst High Intensity Objects (%)” value was 0%, the “Population Membrane Permeable-Phenotype (%)” value was 4% and 1% and the “Population Mitochondria Different-Phenotype (%)” value was 1% and 2%. The “Population Mitotic Cells (%)” value was 4% and 0%, the “Population Normal (%)” value was 99% and the “Population Pyknosed Nuclei (%)” value was 8% and 10%. The “Population Tubulin-Different-Phenotype (%)” value was 1% and the “Total Cell Count” value was 248 and 111.
`Cc1ccccc1C(=O)Nc1ccc(C(=O)N2CCCC(N(C)C)c3ccccc32)cc1.Cl` (stereo not given) was tested, and the “Population Apoptotic (%)” value was 88% and 66%, the “Population Fragmented Nuclei (%)” value was 18% and 13% and the “Population Healthy Nuclei (%)” value was 70% and 77%. For the same compound, the “Population Hoechst High Intensity Objects (%)” value was 0% and 1%, the “Population Membrane Permeable-Phenotype (%)” value was 6% and 5% and the “Population Mitochondria Different-Phenotype (%)” value was 3% and 4%. For the same compound, the “Population Mitotic Cells (%)” value was 11% and 33%, the “Population Normal (%)” value was 99% and 98% and the “Population Pyknosed Nuclei (%)” value was 10% and 9%. The “Population Tubulin-Different-Phenotype (%)” value was 4% and 3% and the “Total Cell Count” value was 333 and 192.

Same assay, conditions: human, 24 h, 10 µM, compound concentration 10 uM
For `COC(c1ccccc1)(c1ccccc1)[C@H](Oc1nc(C)cc(C)n1)C(=O)O` [AMBRISENTAN], the “Population Apoptotic (%)” value was 84% and 80%, the “Population Fragmented Nuclei (%)” value was 25% and 13% and the “Population Healthy Nuclei (%)” value was 65% and 77%. The “Population Hoechst High Intensity Objects (%)” value was 1% and 0%, the “Population Membrane Permeable-Phenotype (%)” value was 7% and the “Population Mitochondria Different-Phenotype (%)” value was 2%. For the same compound, the “Population Mitotic Cells (%)” value was 16% and 20%, the “Population Normal (%)” value was 98% and 100% and the “Population Pyknosed Nuclei (%)” value was 9% and 8%. For the same compound, the “Population Tubulin-Different-Phenotype (%)” value was 3% and 5% and the “Total Cell Count” value was 273 and 115.
In the case of `Cc1ccccc1C(=O)Nc1ccc(C(=O)N2CCCC(N(C)C)c3ccccc32)cc1.Cl` (stereo not given), the “Population Apoptotic (%)” value is reported as 71% and 46%, the “Population Fragmented Nuclei (%)” value is reported as 16% and 27% and the “Population Healthy Nuclei (%)” value is reported as 51% and 53%. The “Population Hoechst High Intensity Objects (%)” value was 4% and 5%, the “Population Membrane Permeable-Phenotype (%)” value was 16% and 18% and the “Population Mitochondria Different-Phenotype (%)” value was 14% and 18%. The “Population Mitotic Cells (%)” value was 28% and 53%, the “Population Normal (%)” value was 95% and 94% and the “Population Pyknosed Nuclei (%)” value was 31% and 18%. For the same compound, the “Population Tubulin-Different-Phenotype (%)” value was 6% and 18% and the “Total Cell Count” value was 211 and 73.

Same assay, conditions: human, 48 h, 1 µM, compound concentration 1 uM
With `COC(c1ccccc1)(c1ccccc1)[C@H](Oc1nc(C)cc(C)n1)C(=O)O` [AMBRISENTAN] the “Population Apoptotic (%)” value was 89% and 93%, the “Population Fragmented Nuclei (%)” value was 17% and the “Population Healthy Nuclei (%)” value was 70% and 72%. For the same compound, the “Population Hoechst High Intensity Objects (%)” value was 2%, the “Population Membrane Permeable-Phenotype (%)” value was 2% and 0% and the “Population Mitochondria Different-Phenotype (%)” value was 1%. For the same compound, the “Population Mitotic Cells (%)” value was 10% and 6%, the “Population Normal (%)” value was 97% and the “Population Pyknosed Nuclei (%)” value was 11% and 10%. The “Population Tubulin-Different-Phenotype (%)” value was 0% and the “Total Cell Count” value was 333 and 151.
With `Cc1ccccc1C(=O)Nc1ccc(C(=O)N2CCCC(N(C)C)c3ccccc32)cc1.Cl` (stereo not given) the “Population Apoptotic (%)” value was 85% and 83%, the “Population Fragmented Nuclei (%)” value was 14% and 15% and the “Population Healthy Nuclei (%)” value was 71% and 72%. For the same compound, the “Population Hoechst High Intensity Objects (%)” value was 1%, the “Population Membrane Permeable-Phenotype (%)” value was 5% and 7% and the “Population Mitochondria Different-Phenotype (%)” value was 3% and 5%. The “Population Mitotic Cells (%)” value was 14% and 16%, the “Population Normal (%)” value was 98% and the “Population Pyknosed Nuclei (%)” value was 13% and 12%. The “Population Tubulin-Different-Phenotype (%)” value was 3% and 4% and the “Total Cell Count” value was 414 and 248.

Same assay, conditions: human, 48 h, 10 µM, compound concentration 10 uM
With `COC(c1ccccc1)(c1ccccc1)[C@H](Oc1nc(C)cc(C)n1)C(=O)O` [AMBRISENTAN] the “Population Apoptotic (%)” value was 87% and 81%, the “Population Fragmented Nuclei (%)” value was 21% and 13% and the “Population Healthy Nuclei (%)” value was 68% and 79%. The “Population Hoechst High Intensity Objects (%)” value was 3% and 0%, the “Population Membrane Permeable-Phenotype (%)” value was 4% and 2% and the “Population Mitochondria Different-Phenotype (%)” value was 2% and 0%. The “Population Mitotic Cells (%)” value was 12% and 18%, the “Population Normal (%)” value was 96% and 100% and the “Population Pyknosed Nuclei (%)” value was 10% and 6%. The “Population Tubulin-Different-Phenotype (%)” value was 3% and 2% and the “Total Cell Count” value was 388 and 174.
With `Cc1ccccc1C(=O)Nc1ccc(C(=O)N2CCCC(N(C)C)c3ccccc32)cc1.Cl` (stereo not given) the “Population Apoptotic (%)” value was 71% and 84%, the “Population Fragmented Nuclei (%)” value was 28% and the “Population Healthy Nuclei (%)” value was 43% and 42%. The “Population Hoechst High Intensity Objects (%)” value was 8%, the “Population Membrane Permeable-Phenotype (%)” value was 17% and 11% and the “Population Mitotic Cells (%)” value was 28% and 16%. For the same compound, the “Population Normal (%)” value was 91%, the “Population Pyknosed Nuclei (%)” value was 28% and 29% and the “Population Tubulin-Different-Phenotype (%)” value was 7% and 13%. For the same compound, the “Total Cell Count” value was 206 and 93.

— ChEMBL document CHEMBL5724801, “EUbOPEN Chemogenomics Library - Multiplex” (2024)
